Measurements published in ChEMBL document CHEMBL5661979, “Pharmacological inhibition of BMK1 suppresses tumor growth through promyelocytic leukemia protein” (Cancer Cell, 2010).
Activity calls are given as the source filed them. The rule behind the calls is not given here.

Experiments:
[1] = biological target: Eukaryotic elongation factor 2 kinase (Homo sapiens) (UniProt O00418); assay: Inhibition of EEF2K in human HeLa cells lysate at 2 uM pre incubated for 15 mins followed by ATP acyl phosphate probe addition and measured after 10 mins by LC-MS/MS analysis relative to control; format: subcellular; settings: time 25.0 min
[2] = Inhibition of MST4/YSK1 in human HeLa cells lysate pre incubated for 15 mins followed by ATP acyl phosphate probe addition and measured after 10 mins by LC-MS/MS analysis; format: subcellular
[3] = Inhibition of PKD1/2 in human HeLa cells lysate pre incubated for 15 mins followed by ATP acyl phosphate probe addition and measured after 10 mins by LC-MS/MS analysis; format: subcellular
[4] = biological target: Cyclin-dependent kinase 13 (Homo sapiens, UniProt Q14004); assay: Inhibition of CHED in human HeLa cells lysate pre incubated for 15 mins followed by ADP acyl phosphate probe addition and measured after 10 mins by LC-MS/MS analysis; format: subcellular
Sequence of Cyclin-dependent kinase 13 (Q14004 whole entry, the tested form may be a part): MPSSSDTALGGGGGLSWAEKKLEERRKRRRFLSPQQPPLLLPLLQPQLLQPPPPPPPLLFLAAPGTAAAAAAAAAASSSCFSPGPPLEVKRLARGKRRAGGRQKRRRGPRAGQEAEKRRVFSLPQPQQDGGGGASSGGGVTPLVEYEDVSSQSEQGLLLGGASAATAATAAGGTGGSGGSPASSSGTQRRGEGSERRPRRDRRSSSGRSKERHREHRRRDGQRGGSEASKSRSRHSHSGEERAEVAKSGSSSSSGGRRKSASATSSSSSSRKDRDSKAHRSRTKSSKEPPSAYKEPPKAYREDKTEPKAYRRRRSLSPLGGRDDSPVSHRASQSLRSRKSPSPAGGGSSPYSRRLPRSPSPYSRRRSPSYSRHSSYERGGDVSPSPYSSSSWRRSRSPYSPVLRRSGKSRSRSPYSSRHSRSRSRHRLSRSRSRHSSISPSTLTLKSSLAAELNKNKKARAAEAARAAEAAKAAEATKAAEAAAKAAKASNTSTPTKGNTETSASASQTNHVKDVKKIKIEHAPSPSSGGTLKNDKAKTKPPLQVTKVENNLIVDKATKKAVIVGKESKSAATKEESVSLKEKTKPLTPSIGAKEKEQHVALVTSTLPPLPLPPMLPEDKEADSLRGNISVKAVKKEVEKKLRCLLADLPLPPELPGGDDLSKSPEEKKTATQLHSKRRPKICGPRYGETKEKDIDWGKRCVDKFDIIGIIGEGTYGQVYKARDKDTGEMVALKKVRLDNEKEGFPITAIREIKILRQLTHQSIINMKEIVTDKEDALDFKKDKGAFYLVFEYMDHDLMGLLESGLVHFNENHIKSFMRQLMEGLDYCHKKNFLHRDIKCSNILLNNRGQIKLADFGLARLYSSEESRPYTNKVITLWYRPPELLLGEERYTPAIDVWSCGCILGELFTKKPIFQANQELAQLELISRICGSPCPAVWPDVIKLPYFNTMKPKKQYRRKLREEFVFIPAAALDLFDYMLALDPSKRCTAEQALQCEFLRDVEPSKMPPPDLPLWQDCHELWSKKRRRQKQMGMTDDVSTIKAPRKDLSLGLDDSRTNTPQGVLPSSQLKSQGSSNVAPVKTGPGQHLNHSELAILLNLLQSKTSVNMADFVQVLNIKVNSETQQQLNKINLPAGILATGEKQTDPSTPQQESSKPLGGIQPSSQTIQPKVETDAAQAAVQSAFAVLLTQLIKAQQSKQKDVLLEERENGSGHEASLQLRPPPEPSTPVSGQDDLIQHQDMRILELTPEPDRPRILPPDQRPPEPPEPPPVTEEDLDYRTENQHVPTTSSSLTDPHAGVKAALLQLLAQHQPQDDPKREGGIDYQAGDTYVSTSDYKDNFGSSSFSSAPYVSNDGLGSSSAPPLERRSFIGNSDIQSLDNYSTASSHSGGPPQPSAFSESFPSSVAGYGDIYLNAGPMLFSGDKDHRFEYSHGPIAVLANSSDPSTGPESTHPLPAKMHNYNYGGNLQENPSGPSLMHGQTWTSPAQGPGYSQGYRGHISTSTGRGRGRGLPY
Summary of the method: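 KiNativ profiling in HeLa lysate (5 mg/mL total protein). Lysate incubated 15 min with inhibitor at 50, 10, 2, 0.8 or 0 μM. ATP or ADP acylphosphate probe then added (5 μM final) and reacted 10 min. Reaction stopped with urea and analysed by targeted MS, using up to four fragment ions per kinase peptide-probe conjugate. % inhibition taken against untreated lysate. Run in duplicate.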

[5] = biological target: Serine/threonine-protein kinase Aurora (Homo sapiens, UniProt Q96GD4+Q9UQB9+O14965); assay: Inhibition of AurA/AurB/AurC in human HeLa cells lysate at 10 uM pre incubated for 15 mins followed by ATP acyl phosphate probe addition and measured after 10 mins by LC-MS/MS analysis relative to control; format: subcellular; settings: time 25.0 min
Sequence of Serine/threonine-protein kinase Aurora (O14965 whole entry, looked up, the tested form may be a part): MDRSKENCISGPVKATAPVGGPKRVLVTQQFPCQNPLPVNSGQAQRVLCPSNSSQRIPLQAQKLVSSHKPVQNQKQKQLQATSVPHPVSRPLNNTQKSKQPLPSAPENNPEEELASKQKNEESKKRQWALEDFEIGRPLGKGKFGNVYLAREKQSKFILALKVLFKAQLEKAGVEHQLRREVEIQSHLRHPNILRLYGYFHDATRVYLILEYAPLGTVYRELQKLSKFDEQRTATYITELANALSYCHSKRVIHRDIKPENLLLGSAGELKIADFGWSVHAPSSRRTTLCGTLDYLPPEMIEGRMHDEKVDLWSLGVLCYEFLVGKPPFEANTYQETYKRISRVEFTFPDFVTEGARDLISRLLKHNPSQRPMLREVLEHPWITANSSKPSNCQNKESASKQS
Sequence of Serine/threonine-protein kinase Aurora (Q96GD4 whole entry, looked up, the tested form may be a part): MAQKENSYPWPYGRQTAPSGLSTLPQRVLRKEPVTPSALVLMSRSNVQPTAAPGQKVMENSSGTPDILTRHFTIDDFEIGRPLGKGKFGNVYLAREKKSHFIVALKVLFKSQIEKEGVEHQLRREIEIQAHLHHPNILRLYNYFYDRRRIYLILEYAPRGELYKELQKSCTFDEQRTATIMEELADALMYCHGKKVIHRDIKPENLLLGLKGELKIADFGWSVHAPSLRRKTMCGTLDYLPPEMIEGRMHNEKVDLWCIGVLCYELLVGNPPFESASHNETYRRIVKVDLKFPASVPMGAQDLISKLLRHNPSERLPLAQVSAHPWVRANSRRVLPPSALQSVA
Sequence of Serine/threonine-protein kinase Aurora (Q9UQB9 whole entry, looked up, the tested form may be a part): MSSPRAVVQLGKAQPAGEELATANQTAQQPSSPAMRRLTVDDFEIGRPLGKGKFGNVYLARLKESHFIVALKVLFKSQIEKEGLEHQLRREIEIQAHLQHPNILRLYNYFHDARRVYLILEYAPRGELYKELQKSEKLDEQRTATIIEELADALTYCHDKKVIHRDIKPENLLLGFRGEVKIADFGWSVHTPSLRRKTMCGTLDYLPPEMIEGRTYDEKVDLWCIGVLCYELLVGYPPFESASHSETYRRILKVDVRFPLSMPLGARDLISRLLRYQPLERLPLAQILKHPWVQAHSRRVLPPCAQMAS
Summary of the method: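 KiNativ-type profiling in HeLa lysate (5 mg/mL total protein). Lysate preincubated 15 min with inhibitor at 50, 10, 2, 0.8 or 0 μM, then ATP or ADP acylphosphate probe added (5 μM final) for 10 min. Reaction stopped with urea and analysed by targeted MS, using up to four fragment ions per kinase peptide-probe conjugate. % inhibition calculated against untreated lysate. Duplicate reactions.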

[6] = biological target: Serine/threonine-protein kinase Chk1 (Homo sapiens, UniProt O14757); assay: Inhibition of CHK1 in human HeLa cells lysate pre incubated for 15 mins followed by ATP acyl phosphate probe addition and measured after 10 mins by LC-MS/MS analysis; format: subcellular
[7] = biological target: Epidermal growth factor receptor (Homo sapiens, UniProt P00533); assay: Inhibition of EGFR in human HeLa cells lysate at 2 uM pre incubated for 15 mins followed by ATP acyl phosphate probe addition and measured after 10 mins by LC-MS/MS analysis relative to control; format: subcellular; settings: time 25.0 min
[8] = biological target: Serine/threonine-protein kinase 10 (Homo sapiens, UniProt O94804); assay: Inhibition of LOK in human HeLa cells lysate pre incubated for 15 mins followed by ATP acyl phosphate probe addition and measured after 10 mins by LC-MS/MS analysis; format: subcellular
[9] = biological target: T1, STE20-related kinase adapter protein beta (Homo sapiens) (UniProt Q9C0K7); assay: Inhibition of ALS2CR2 in human HeLa cells lysate at 50 uM pre incubated for 15 mins followed by ADP acyl phosphate probe addition and measured after 10 mins by LC-MS/MS analysis relative to control; format: subcellular; settings: time 25.0 min
T1 sequence (whole entry): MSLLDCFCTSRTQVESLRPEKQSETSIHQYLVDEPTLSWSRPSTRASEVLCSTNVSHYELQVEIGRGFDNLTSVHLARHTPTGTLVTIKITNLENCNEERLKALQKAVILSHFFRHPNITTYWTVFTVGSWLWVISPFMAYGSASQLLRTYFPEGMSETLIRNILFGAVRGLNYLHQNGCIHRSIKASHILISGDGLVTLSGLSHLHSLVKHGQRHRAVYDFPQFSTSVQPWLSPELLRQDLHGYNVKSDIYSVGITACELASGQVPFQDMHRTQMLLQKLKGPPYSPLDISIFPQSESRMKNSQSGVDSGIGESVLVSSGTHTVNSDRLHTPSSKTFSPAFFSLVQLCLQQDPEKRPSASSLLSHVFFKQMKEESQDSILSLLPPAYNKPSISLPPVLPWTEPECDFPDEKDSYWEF
Summary of the method: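 HeLa cell lysates (5 mg/mL total protein) were preincubated with inhibitor at 0, 0.8, 2, 10 or 50 μM for 15 min. ATP or ADP acylphosphate probe was then added (5 μM final) for 10 min, and reactions were stopped with urea. Up to four fragment ions per kinase probe-peptide were quantified by targeted MS. % inhibition was taken relative to untreated lysate. Run in duplicate.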

[10] = Plasma concentration in Sprague-Dawley rat at 2 mg/kg, po measured after 30 mins by LC-MS/MS analysis; format: ADME, organism-based
[11] = biological target: Tyrosine-protein kinase JAK1 (Homo sapiens, UniProt P23458); assay: Inhibition of JAK1 domain 2 in human HeLa cells lysate at 2 uM pre incubated for 15 mins followed by ATP acyl phosphate probe addition and measured after 10 mins by LC-MS/MS analysis relative to control; format: subcellular; settings: time 25.0 min
[12] = biological target: Phosphatidylinositol 4-kinase alpha (Homo sapiens, UniProt P42356); assay: Inhibition of PIK4CA in human HeLa cells lysate at 10 uM pre incubated for 15 mins followed by ATP acyl phosphate probe addition and measured after 10 mins by LC-MS/MS analysis relative to control; format: subcellular; settings: time 25.0 min
Sequence of Phosphatidylinositol 4-kinase alpha (P42356 whole entry, looked up): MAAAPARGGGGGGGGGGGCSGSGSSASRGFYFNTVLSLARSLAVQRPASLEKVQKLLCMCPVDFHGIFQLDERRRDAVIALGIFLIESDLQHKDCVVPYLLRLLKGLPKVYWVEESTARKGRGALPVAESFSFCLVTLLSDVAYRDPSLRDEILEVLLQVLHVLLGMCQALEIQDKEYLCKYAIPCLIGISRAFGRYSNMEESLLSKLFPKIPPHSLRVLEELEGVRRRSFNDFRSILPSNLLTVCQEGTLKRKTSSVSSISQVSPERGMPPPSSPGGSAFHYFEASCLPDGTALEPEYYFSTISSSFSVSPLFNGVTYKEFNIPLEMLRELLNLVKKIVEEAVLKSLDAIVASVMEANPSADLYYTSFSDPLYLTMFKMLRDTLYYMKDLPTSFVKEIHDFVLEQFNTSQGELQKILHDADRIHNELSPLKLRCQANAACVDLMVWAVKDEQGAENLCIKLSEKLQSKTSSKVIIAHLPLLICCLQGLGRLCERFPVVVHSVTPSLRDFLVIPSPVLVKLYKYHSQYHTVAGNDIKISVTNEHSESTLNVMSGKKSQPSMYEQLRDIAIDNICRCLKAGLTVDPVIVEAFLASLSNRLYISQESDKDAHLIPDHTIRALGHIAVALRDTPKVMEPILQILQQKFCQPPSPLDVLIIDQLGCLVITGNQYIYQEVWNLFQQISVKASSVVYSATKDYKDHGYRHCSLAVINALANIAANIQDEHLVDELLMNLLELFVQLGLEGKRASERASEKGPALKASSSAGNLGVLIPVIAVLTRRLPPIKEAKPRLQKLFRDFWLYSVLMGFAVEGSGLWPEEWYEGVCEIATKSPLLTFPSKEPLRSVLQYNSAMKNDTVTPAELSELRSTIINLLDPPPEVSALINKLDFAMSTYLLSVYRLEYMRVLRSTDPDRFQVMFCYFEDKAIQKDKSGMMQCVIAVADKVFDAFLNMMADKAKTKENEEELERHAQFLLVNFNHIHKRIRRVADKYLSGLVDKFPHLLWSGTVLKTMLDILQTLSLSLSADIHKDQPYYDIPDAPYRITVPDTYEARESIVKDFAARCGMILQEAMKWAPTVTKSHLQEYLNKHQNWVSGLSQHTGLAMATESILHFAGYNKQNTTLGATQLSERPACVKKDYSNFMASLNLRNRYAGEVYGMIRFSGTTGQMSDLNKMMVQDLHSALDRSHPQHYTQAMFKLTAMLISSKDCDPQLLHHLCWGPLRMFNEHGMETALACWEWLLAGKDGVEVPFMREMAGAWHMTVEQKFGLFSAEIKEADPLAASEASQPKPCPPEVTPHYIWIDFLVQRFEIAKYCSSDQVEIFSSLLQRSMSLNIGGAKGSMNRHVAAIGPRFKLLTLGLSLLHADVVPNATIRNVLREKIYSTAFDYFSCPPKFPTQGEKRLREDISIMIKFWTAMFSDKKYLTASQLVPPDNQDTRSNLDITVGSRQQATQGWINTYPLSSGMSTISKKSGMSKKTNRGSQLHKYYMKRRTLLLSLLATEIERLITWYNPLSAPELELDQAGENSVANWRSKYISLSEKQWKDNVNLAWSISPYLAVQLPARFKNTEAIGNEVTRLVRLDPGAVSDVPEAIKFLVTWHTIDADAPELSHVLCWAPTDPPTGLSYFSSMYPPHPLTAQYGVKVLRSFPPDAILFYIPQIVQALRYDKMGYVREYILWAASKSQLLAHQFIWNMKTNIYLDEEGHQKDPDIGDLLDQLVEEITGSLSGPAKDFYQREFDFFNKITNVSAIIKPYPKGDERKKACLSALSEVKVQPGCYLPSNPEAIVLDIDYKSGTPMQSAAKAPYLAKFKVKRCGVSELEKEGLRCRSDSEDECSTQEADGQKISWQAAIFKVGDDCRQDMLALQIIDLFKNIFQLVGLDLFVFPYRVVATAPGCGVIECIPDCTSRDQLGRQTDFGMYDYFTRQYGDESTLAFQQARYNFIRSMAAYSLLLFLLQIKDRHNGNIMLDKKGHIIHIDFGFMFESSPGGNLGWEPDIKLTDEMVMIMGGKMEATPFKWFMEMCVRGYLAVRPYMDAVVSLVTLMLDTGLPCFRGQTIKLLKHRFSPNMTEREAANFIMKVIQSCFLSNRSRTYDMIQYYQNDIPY

[13] = Inhibition of MSK1/2 domain 1 in human HeLa cells lysate at 10 uM pre incubated for 15 mins followed by ATP acyl phosphate probe addition and measured after 10 mins by LC-MS/MS analysis relative to control; settings: 25 min, condition cancer
[14] = system: HeLa; assay: Antiproliferative activity against human HeLa cells over expressing BMK1 assessed as reduction in cell viability at 5 uM after 48 hrs by MTT assay; format: functional, cell-based
Summary of the method: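 HeLa cells were infected with empty adenovirus or adenovirus encoding dominant-negative BMK1(AEF). After 24 hr they were treated with or without 5 μM drug for 48 hr and read by MTT. % growth inhibition = (1 − MTT of group / MTT of Ad-EV-only cells) × 100. n = 3.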

[15] = biological target: Mitogen-activated protein kinase kinase kinase 5 (Homo sapiens, UniProt Q99683); assay: Inhibition of MAP3K5 in human HeLa cells lysate pre incubated for 15 mins followed by ATP acyl phosphate probe addition and measured after 10 mins by LC-MS/MS analysis; format: subcellular
[16] = biological target: Tyrosine-protein kinase Lyn (Homo sapiens, UniProt P07948); assay: Inhibition of LYN in human HeLa cells lysate at 2 uM pre incubated for 15 mins followed by ATP acyl phosphate probe addition and measured after 10 mins by LC-MS/MS analysis relative to control; format: subcellular; settings: time 25.0 min

**Q.** Which inhibition [1] does the source give for `CCOc1cc(N2CCC(O)CC2)ccc1Nc1ncc2c(n1)N(C)c1ccccc1C(=O)N2C` here?
**A.** Its inhibition is 1.5%.

**Q.** And the IC50 [2]?
**A.** Its IC50 is > 50 µM.

**Q.** And the IC50 [3]?
**A.** Its IC50 is > 50 µM.

**Q.** And the IC50 [4]?
**A.** Its IC50 is > 50 µM.

**Q.** And the inhibition [5]?
**A.** Its inhibition is -7.7%.

**Q.** What about the IC50 [6] of the same molecule?
**A.** Its IC50 is > 50 µM.

**Q.** What about the inhibition [7] of the same molecule?
**A.** The inhibition was 2.5%.

**Q.** And the IC50 [8]?
**A.** Its IC50 is > 50 µM.

**Q.** And the inhibition [9]?
**A.** The inhibition was 12.7%.

**Q.** And the concentration at 0.5 h [10]?
**A.** Its concentration at 0.5 h is ~500 nM.

**Q.** What about the inhibition [11] of the same molecule?
**A.** Its inhibition is 9.7%.

**Q.** And the inhibition [12]?
**A.** Its inhibition is 7.7%.

**Q.** What about the inhibition at 10 µM [13] of the same molecule?
**A.** Its inhibition at 10 µM is -10.6%.

**Q.** What about the Activity [14] of the same molecule?
**A.** The Activity was “Active”.

**Q.** What about the IC50 [15] of the same molecule?
**A.** The IC50 was > 50 µM.

**Q.** And the inhibition [16]?
**A.** Its inhibition is -6.3%.
